Bioassay records: PubChem, Broad Institute
S100A4 inh HTS: blocks human S100A4 binding to myosin IIA peptide. P26447. S100A4/TAMRA-MyoIIA peptide fluorescence polarization. inhibition, % at 10.7 µM. 360,000 tested, 0.14% active;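 active = mean inhibition of at least 70% across replicates, with every replicate also reaching that level; inconclusive = mean inhibition reaches 70% but some replicates fall short; inactive = mean inhibition below 70%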
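incubation = readout 5 min after mixing, signal stable up to 60 min | system = S100A4 monomer protein | buffer or medium = HEPES pH 7.2 with CaCl2, KCl, NaCl, DTT, Triton | benchmarks = neutral control DMSO, positive control TFP | also added = fluorescent myosin IIA peptide, 5 nM | compound dosing = one concentration per compound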
RAD54 inh: RAD54 (human) branch migration inhibition. Q92698. RAD54 Holliday junction branch migration, FAM/BHQ fluorescence. inhibition, % at 10.4 µM. 360,000 tested, 0.14% active. AID 602329;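 active = mean normalized replicate activity at least 40 and at least half of replicates scoring 40 or more; inconclusive = only one of the two criteria met; inactive = mean below 40 and under half of replicates reaching 40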;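 note: 0% = median of neutral control wells and 100% = median of positive control wells; inhibitors cause a drop in the FAM fluorescence signal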
XiGFP reactiv: X-chromosome reactivation activator; XiGFP mouse fibroblasts, % GFP-positive cells imaging, 3 d; cells co-treated with 5-aza-dC sensitizer; scaled so ellipticine positive control = 100%; activation, % at 7.58 µM; 360,000 tested, 0.055% active; AID 743238;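 active = mean normalized replicate activation at least 10% and every replicate at or above 10%; inconclusive = only one of the two criteria met; inactive = mean below 10% and not all replicates reach 10%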;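 note: 0% = median of on-plate neutral control wells and 100% = ellipticine 6 µM median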
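Material: XiGFP fibroblasts, SV40-immortalized. Buffer or medium: DMEM plus 5-aza-dC sensitizer. Compound: single concentration per compound, delivered by pin transfer. Times: 3 days compound exposure. Controls: ellipticine 6 µM.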
RAD52 inh: RAD52 (human) annealing inhibition | P43351 | inhibition, % at 18.7 µM | 360,000 tested, 0.46% active | recombinant RAD52 DNA annealing, FRET fluorescence;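 active = every replicate showing at least 50% inhibition; inconclusive = mean inhibition at least 50% but not in every replicate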
CASP6 VEID inh: blocks human caspase-6 cleavage activity. inhibition, % at 12.5 µM. AID 686996. 350,000 tested, 0.53% active. purified caspase-6, Z-VEID-R110 cleavage fluorescence;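 active = mean inhibition across replicates at least about 35%, with every replicate also reaching that limit, limit read from the data; inconclusive = only one of the two criteria met; inactive = neither criterion met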;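 note: 0% = median of neutral control wells and 100% = no fluorescence left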
AF4-AF9 inh: inhibitors of human MLL-AF4/AF9 interaction. AlphaScreen, biotin-AF4 peptide binding to FLAG-AF9. inhibition, % at 10 µM. P42568. 350,000 tested, 0.47% active;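 active = every replicate reaching a set inhibition limit, whatever the replicate mean, cut at about 25% in these data; inconclusive = mean inhibition reaches that limit but some replicates miss it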;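 note: 0% = plate neutral control median and 100% = total signal loss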
Target sequence (P42568 whole entry, looked up): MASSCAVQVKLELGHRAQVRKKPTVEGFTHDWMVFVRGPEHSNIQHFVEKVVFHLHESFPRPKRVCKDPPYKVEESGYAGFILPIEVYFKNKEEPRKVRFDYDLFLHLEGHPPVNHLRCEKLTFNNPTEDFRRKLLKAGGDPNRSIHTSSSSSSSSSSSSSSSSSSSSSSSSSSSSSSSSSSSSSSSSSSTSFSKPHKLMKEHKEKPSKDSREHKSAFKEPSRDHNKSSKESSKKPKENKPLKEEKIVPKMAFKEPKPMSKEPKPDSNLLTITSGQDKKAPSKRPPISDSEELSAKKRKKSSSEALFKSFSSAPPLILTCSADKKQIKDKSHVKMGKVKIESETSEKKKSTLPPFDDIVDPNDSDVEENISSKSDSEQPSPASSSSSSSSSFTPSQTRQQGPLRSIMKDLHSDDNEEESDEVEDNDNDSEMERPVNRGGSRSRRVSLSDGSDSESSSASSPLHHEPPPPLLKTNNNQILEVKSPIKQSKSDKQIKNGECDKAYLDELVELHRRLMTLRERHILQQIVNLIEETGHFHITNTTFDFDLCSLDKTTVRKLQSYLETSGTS
The depositor's hits bear a star; u = inconclusive; x = no result given; ! = a repeat was not active. This is a sample that favours compounds with a hit; in the whole collection about 1.3% have one here.

SMILES	S100A4 inh HTS	RAD54 inh	XiGFP reactiv	RAD52 inh	CASP6 VEID inh	AF4-AF9 inh
COCC(=O)Nc1ccc2c(c1)OC[C@@H](C)N(CC1CCCCC1)C[C@@H](C)[C@@H](OC)CN(C)C2=O	x	x	0	x	x	x
CCN(CC)c1ccc(CNc2ccc(Br)cn2)cc1	x	-5	x	x	x	x
Cc1noc(C)c1S(=O)(=O)N(C)C[C@@H]1OCCCC[C@H](C)Oc2ccc(NS(=O)(=O)c3cccs3)cc2C(=O)N([C@@H](C)CO)C[C@H]1C	-3	-3	-1	64*	1	1
O=C(COC(=O)c1ccc([N+](=O)[O-])o1)NCc1ccccc1	-1	x	0	-29	25	3
CN(CCc1ccccc1)c1cc2c(c3c1ccn3C)C1CCC2O1 (stereo not given)	-3	-1	0	1	9	28*
CC(=O)Nc1ccc2c(c1)C(=O)N(C)C[C@@H](C)[C@@H](CN(C)C(=O)OC(C)(C)C)O2	x	x	0	x	x	x
C[C@@H]1CCCCO[C@H](CN(C)C(=O)Nc2ccc(F)cc2)[C@@H](C)CN([C@H](C)CO)C(=O)c2cc(NC(=O)Nc3ccccc3)ccc2O1	4	-7	0	17	-2	43*
COc1ccccc1NC(=O)N1CC(=O)N2[C@H](CO)[C@@H](c3ccc(C#CCC(C)C)cc3)[C@@H]2C1	x	x	0	x	x	x
C[C@@H]1CN([C@H](C)CO)C(=O)CCCn2nncc2CO[C@@H]1CN(C)S(=O)(=O)c1ccc2ccccc2c1	93*!	-1	0	-15	-2	4
O=C1C(NS(=O)(=O)c2ccc(Br)cc2)=C(N2CCCCC2)C(=O)c2ccccc21	4	-2	0	-5	2	38*
C(CCCN1CCCCC1)CCN1CCCCC1	-2	-4	u	5	-30	0
CN(CCNC(=O)c1cc2c(=O)n(C)c3ccccc3c2n1C)Cc1ccccc1	0	52*	0	15	2	-1
COc1ccc(CN(C)C[C@@H]2OCCCC[C@@H](C)Oc3ccc(NC(=O)c4ccncc4)cc3C(=O)N([C@@H](C)CO)C[C@@H]2C)cc1	-15	0	0	4	-1	4
CO[C@H]1CN(C)C(=O)c2ccc(NC(=O)Nc3ccc(Cl)c(Cl)c3)cc2OC[C@H](C)NC[C@@H]1C	-3	-3	0	51*	-1	11
C=C[C@H](COC(C)=O)N(Cc1ccc(OC(C)=O)c(OC)c1)S(=O)(=O)c1ccc(Br)cc1	0	2	x	18	-4	-1
Cn1cc(C(CC(=O)O)C(=O)O)c2ccccc21 (stereo not given)	-10	0	x	-6	43*	0
O=C(C[C@@H]1CC[C@H]2[C@@H](COC[C@@H](O)CN2S(=O)(=O)c2ccccc2Cl)O1)NCc1ccccc1Cl	16	-4	0	0	0	0
CNC(=O)c1ccccc1NC(=O)C1CC(=O)N(C(C)C)C1 (stereo not given)	-4	3	0	-25	66*	-1
CO[C@H]1CN(C)C(=O)c2ccc(NC(=O)Nc3cc(Cl)cc(Cl)c3)cc2OC[C@H](C)NC[C@@H]1C	-5	x	0	37	-2	13
CO[C@H]1CC[C@H]2CCN(C)C(=O)C[C@@H](c3ccccc3)CN(C)C(=O)c3cc(C#N)ccc3OC[C@H]1O2	16	-11	0	-2	5	0
O=C1NC(=O)/C(=C\c2ccc(Br)o2)S1	16	-7	0	-22	49*	-2
C[C@H]1CN([C@@H](C)CO)C(=O)c2cccc(NS(C)(=O)=O)c2O[C@H]1CN(C)C(=O)Nc1ccc(C(F)(F)F)cc1	3	0	0	9	0	-3
O=C(NCCc1ccncc1)Nc1ccc(Cl)cc1	x	-10	x	x	x	x
CN(C)CC(=O)N[C@@H]1CC[C@H](CCNC(=O)C2CCC2)O[C@H]1CO	-2	0	0	-3	-29	-3
Clc1cccc(-c2nn3c(Cn4cnc5ccccc54)nnc3s2)c1	8	x	x	6	57*	4
SMILES	S100A4 inh HTS	RAD54 inh	XiGFP reactiv	RAD52 inh	CASP6 VEID inh	AF4-AF9 inh
CCOc1cc2c(cc1OC)C(c1cccc([N+](=O)[O-])c1)NCC2 (stereo not given)	1	x	0	-9	42*	0
COCC(=O)N1[C@@H](C#N)[C@H](c2ccc(-c3cccc(F)c3)cc2)[C@@H]1CO	116*	-18	0	-20	2	-1
COc1ccc(S(=O)(=O)Nc2ccc3c(c2)C(=O)N([C@@H](C)CO)C[C@H](C)[C@@H](CN(C)C(=O)Nc2ccc(F)cc2)OCCCC[C@@H](C)O3)cc1	-24	-7	1	3	1	2
C[C@@H]1CCCCO[C@@H](CN(C)C(=O)Nc2ccc(F)cc2)[C@H](C)CN([C@H](C)CO)C(=O)c2cc(NC(=O)Nc3ccccc3)ccc2O1	-8	1	0	-2	-5	-2
CN(C)CCCNC(=O)C[C@H]1CC[C@H]2[C@@H](COc3ccc(NC(=O)CN(C)C)cc3C(=O)N2C)O1	x	x	0	x	x	x
COc1cccc(CN2C[C@@H]3N[C@H](C2)C3c2ccc(-c3ccccc3F)cc2)c1 (stereo not given in full)	0	x	0	64*!	5	11
CCOC(=O)N1CCC(N2Cc3cccc(C(=O)Nc4ccc(N(CC)CC)cc4C)c3C2=O)CC1	-2	2	2	-30	2	43*
CCn1cc(C(=O)O)c(=O)c2cc(F)c(N3CCN(C(=S)NC(=O)c4ccccc4Br)CC3)cc21	-14	-6	0	-15	36*	-2
COCC#Cc1cnc2c(c1)C(=O)N([C@@H](C)CO)C[C@H](C)[C@@H](CN(C)C)O2	0	-2	0	-7	3	-2
C[C@@H]1CN([C@@H](C)CO)C(=O)c2cccc(NC(=O)C3CCOCC3)c2O[C@@H]1CN(C)C(=O)Nc1cccc2ccccc12	5	-17	0	2	2	-3
Cc1cc2c(cc1C)C(=O)C(Br)=C(N)C2=O	31	-14	0	-61	74*	-2
CC[C@H]1CC=CC[C@@H](C)Oc2ccccc2C(=O)N(C)[C@@H](C(C)C)C(=O)N1 (mixture of isomers)	x	x	0	x	x	x
S=c1[nH]nc(-c2ccncc2)n1/N=C/C=C/c1ccco1	-17	x	0	-24	51*	-5
COCC(=O)Nc1ccc2c(c1)C(=O)N(C)C[C@@H](OC)[C@H](C)CN(C(=O)c1cnccn1)[C@H](C)CO2	-1	-3	0	0	2	1
